Results taken from ChEMBL document CHEMBL1275298, “Synthesis and anti-inflammatory activity evaluation of some novel 6-alkoxy(phenoxy)-[1,2,4]triazolo[3,4-a]phthalazine-3-amine derivatives” (2010).
Activity calls are given as the source filed them. The calls are words filed in the database; no cut-off is given here.

Legend:
Mus musculus [1] = assay: Antiinflammatory activity in mouse assessed as inhibition of xylene-induced ear edema at 100 mg/kg, ip after 0.5 hrs relative to control; format: functional; conditions: route intraperitoneal
How it was run: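 Kunming mice, 20-25 g, 10 per group. Freshly prepared DMSO solution given i.p. at 0.05 mL/20 g; vehicle-only (DMSO) controls. Xylene ear edema test run 0.5 h after dosing; mice killed 30 min after xylene, 7 mm plugs cut from treated and untreated ears, and edema taken as the plug weight difference. Reported as % edema reduction versus vehicle.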

Mus musculus [2] = assay: Antiinflammatory activity in mouse assessed as inhibition of xylene-induced ear edema at 200 mg/kg, po administered 5 hrs before xylene challenge measured after 3 hrs post dose; format: functional
How it was run: (§1)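 Kunming mice, 20-25 g, 10 per group. Compound homogenized in 0.5% CMC-Na and given orally at 0.2 mL/10 g; vehicle controls got 0.5% CMC-Na. Xylene applied 1, 2, 3, 4, 5 or 24 h after dosing (3 h for 50 and 100 mg/kg). Killed 30 min later; 7 mm ear plugs weighed, treated minus untreated. Result given as % edema reduction versus CMC-Na controls.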

Mus musculus [3] = assay: Antiinflammatory activity in mouse assessed as inhibition of xylene-induced ear edema at 200 mg/kg, po administered 24 hrs before xylene challenge measured after 3 hrs post dose; format: functional; how it was run: as §1
Mus musculus [4] = assay: Antiinflammatory activity in mouse assessed as inhibition of xylene-induced ear edema at 200 mg/kg, po administered 4 hrs before xylene challenge measured after 3 hrs post dose; format: functional; how it was run: as §1
Mus musculus [5] = assay: Antiinflammatory activity in mouse assessed as inhibition of xylene-induced ear edema at 200 mg/kg, po administered 2 hrs before xylene challenge measured after 3 hrs post dose; format: functional; how it was run: as §1
Mus musculus [6] = assay: Antiinflammatory activity in mouse assessed as inhibition of xylene-induced ear edema at 200 mg/kg, po administered 1 hr before xylene challenge measured after 3 hrs post dose; format: functional; how it was run: as §1
Mus musculus [7] = assay: Antiinflammatory activity in mouse assessed as inhibition of xylene-induced ear edema at 200 mg/kg, po administered 3 hrs before xylene challenge measured after 3 hrs post dose; format: functional; how it was run: as §1
Mus musculus [8] = assay: Antiinflammatory activity in mouse assessed as inhibition of xylene-induced ear edema at 100 mg/kg, po administered 3 hrs before xylene challenge measured after 3 hrs post dose; format: functional; how it was run: as §1
Mus musculus [9] = assay: Antiinflammatory activity in mouse assessed as inhibition of xylene-induced ear edema at 50 mg/kg, po administered 3 hrs before xylene challenge measured after 3 hrs post dose; format: functional; how it was run: as §1
Mus musculus [10] = assay: Antiinflammatory activity in mouse assessed as inhibition of xylene-induced ear edema at 200 mg/kg, po administered 1 to 24 hrs before xylene challenge measured after 4 hrs post dose; format: functional, organism-based; set-up: dose 200 mg/kg; how it was run: as §1

COc1ccc(Oc2nn3c(N)nnc3c3ccccc23)cc1
inhibition in vivo at 100 mg/kg (Mus musculus [1]): 44%

CC(C)Oc1nn2c(N)nnc2c2ccccc12
inhibition in vivo at 100 mg/kg (Mus musculus [1]): 39.4%

Cc1ccccc1Oc1nn2c(N)nnc2c2ccccc12
inhibition in vivo at 100 mg/kg (Mus musculus [1]): 68.3%

Nc1nnc2c3ccccc3c(Oc3ccc(F)cc3)nn12
inhibition in vivo at 100 mg/kg (Mus musculus [1]): 48.8%

CCCCOc1nn2c(N)nnc2c2ccccc12
inhibition in vivo at 100 mg/kg (Mus musculus [1]): 67.6%

Nc1ccc(Oc2nn3c(N)nnc3c3ccccc23)cc1
inhibition in vivo at 200 mg/kg (Mus musculus [2]): 55.9% | inhibition in vivo at 200 mg/kg (Mus musculus [3]): 18.9% | inhibition in vivo at 200 mg/kg (Mus musculus [4]): 80.6% | inhibition in vivo at 200 mg/kg (Mus musculus [5]): 81.3% | inhibition in vivo at 100 mg/kg (Mus musculus [1]): 83% | inhibition in vivo at 200 mg/kg (Mus musculus [6]): 60.5% | inhibition in vivo at 200 mg/kg (Mus musculus [7]): 84.3% | inhibition in vivo at 100 mg/kg (Mus musculus [8]): 37.9% | inhibition in vivo at 50 mg/kg (Mus musculus [9]): 22.8%

Nc1nnc2c3ccccc3c(Oc3ccc(Br)cc3)nn12
inhibition in vivo at 100 mg/kg (Mus musculus [1]): 48.4%

Cc1ccc(Oc2nn3c(N)nnc3c3ccccc23)cc1
inhibition in vivo at 100 mg/kg (Mus musculus [1]): 52.7%

Nc1nnc2c3ccccc3c(Oc3ccccc3Cl)nn12
inhibition in vivo at 200 mg/kg (Mus musculus [2]): 57.2% | inhibition in vivo at 200 mg/kg (Mus musculus [3]): 8.24% | inhibition in vivo at 200 mg/kg (Mus musculus [4]): 64.1% | inhibition in vivo at 200 mg/kg (Mus musculus [5]): 59% | inhibition in vivo at 100 mg/kg (Mus musculus [1]): 81.2% | inhibition in vivo at 200 mg/kg (Mus musculus [6]): 52.7% | inhibition (Mus musculus [10]): Active | inhibition in vivo at 200 mg/kg (Mus musculus [7]): 75% | inhibition in vivo at 100 mg/kg (Mus musculus [8]): 46.7% | inhibition in vivo at 50 mg/kg (Mus musculus [9]): 30.8%

Nc1nnc2c3ccccc3c(Oc3ccccc3)nn12
inhibition in vivo at 100 mg/kg (Mus musculus [1]): 55%

Nc1ccccc1Oc1nn2c(N)nnc2c2ccccc12
inhibition in vivo at 100 mg/kg (Mus musculus [1]): 38.4%

Nc1nnc2c3ccccc3c(Oc3ccc(Cl)cc3Cl)nn12
inhibition in vivo at 100 mg/kg (Mus musculus [1]): 40.4%

CCCCCCOc1nn2c(N)nnc2c2ccccc12
inhibition in vivo at 100 mg/kg (Mus musculus [1]): 39.5%

Cc1cccc(Oc2nn3c(N)nnc3c3ccccc23)c1
inhibition in vivo at 100 mg/kg (Mus musculus [1]): 68%

CCCCCCCCOc1nn2c(N)nnc2c2ccccc12
inhibition in vivo at 100 mg/kg (Mus musculus [1]): 58%

CC(C)Cc1ccc(C(C)C(=O)O)cc1 (centres undefined) [IBUPROFEN]
inhibition in vivo at 200 mg/kg (Mus musculus [2]): 23.4% | inhibition in vivo at 200 mg/kg (Mus musculus [3]): 13.2% | inhibition in vivo at 200 mg/kg (Mus musculus [4]): 36.3% | inhibition in vivo at 200 mg/kg (Mus musculus [5]): 38.6% | inhibition in vivo at 100 mg/kg (Mus musculus [1]): 61.2% | inhibition in vivo at 200 mg/kg (Mus musculus [6]): 29.6% | inhibition in vivo at 200 mg/kg (Mus musculus [7]): 64.6% | inhibition in vivo at 100 mg/kg (Mus musculus [8]): 26.9%

Nc1nnc2c3ccccc3c(Oc3ccc(Cl)cc3)nn12
inhibition in vivo at 100 mg/kg (Mus musculus [1]): 75%

Nc1nnc2c3ccccc3c(Oc3cccc(Cl)c3)nn12
inhibition in vivo at 100 mg/kg (Mus musculus [1]): 68.8%

Nc1cccc(Oc2nn3c(N)nnc3c3ccccc23)c1
inhibition in vivo at 100 mg/kg (Mus musculus [1]): 68%

CCCCCCCOc1nn2c(N)nnc2c2ccccc12
inhibition in vivo at 100 mg/kg (Mus musculus [1]): 65.7%
